RORa inhibitor = inhibitors of orphan receptor RORA, primary screen, cell-based, luminescence; inhibition, % at 10 µM; hit rate 0.43% among 65,000; AID 561, 2006; Nuclear receptor ROR-alpha (Homo sapiens), P35398; CHO-K1 Gal4-RORA LBD luciferase reporter;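 active = inhibition above the mean of all tested compounds plus 3 SD, cut at about 52% in these data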
Target sequence (P35398 whole entry, looked up, the tested form may be a part): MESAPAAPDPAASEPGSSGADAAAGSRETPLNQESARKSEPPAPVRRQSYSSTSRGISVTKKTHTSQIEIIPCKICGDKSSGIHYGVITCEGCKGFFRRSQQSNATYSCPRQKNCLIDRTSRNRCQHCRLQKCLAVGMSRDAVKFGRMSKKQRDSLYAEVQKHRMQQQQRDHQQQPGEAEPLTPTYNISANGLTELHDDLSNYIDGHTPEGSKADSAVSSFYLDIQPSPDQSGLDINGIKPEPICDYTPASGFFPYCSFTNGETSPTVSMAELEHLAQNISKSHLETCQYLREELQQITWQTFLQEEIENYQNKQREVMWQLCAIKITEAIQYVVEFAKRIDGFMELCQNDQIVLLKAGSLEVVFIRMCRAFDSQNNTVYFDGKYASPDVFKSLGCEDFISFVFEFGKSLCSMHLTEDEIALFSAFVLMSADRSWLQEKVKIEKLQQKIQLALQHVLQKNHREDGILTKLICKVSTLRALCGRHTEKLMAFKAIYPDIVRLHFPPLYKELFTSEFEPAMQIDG
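Test system: CHO-K1 cells with Gal4-hRORA LBD fusion and pG5-luc reporter / Compound: single concentration per compound, 10 µM final / Schedule: 20 h compound treatment, 37 °C / Signal: luminescence from basal luciferase reporter expression / Read-out: % inhibition / Control set: mock-transfected cells as 100%, +RORA DMSO cells as 0% / Replicates: tested once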
A number is an active result; n = inactive. The full list was thinned out, with hits kept by preference.

SMILES	RORa inhibitor
Cc1nnc(SCc2ccccc2Cl)n1CC1CCCO1 (stereo not drawn)	n
COc1ccccc1CNC(=O)C1COc2ccccc2O1 (stereo not drawn)	n
CC(C)(C)NC(=O)Cn1c(SCC(=O)NC2CCCCC2)nc2ccccc21	n
Cc1cc(N)c(NC2=CC(=O)CC(C)(C)C2)cc1C	n
Cc1nc2cc(NC(=O)NCCC3=CCCCC3)ccc2o1	n
CCOc1ccc2nc(N3CCC(C(=O)N4CCN(c5ncccn5)CC4)CC3)sc2c1	n
Cn1c(Cn2c(=O)sc3ccccc32)nnc1SCC(=O)N1CCc2ccccc21	n
CC(=O)c1sc(NC(=O)C2(F)C(F)(F)C(F)(F)C(F)(F)C(F)(F)C2(F)F)nc1C	90
CCCN(CCC)S(=O)(=O)c1ccc(C(=O)Nc2nnc(-c3cccc(OC)c3)o2)cc1	n
CCCn1c(-c2ccc(OC)cc2)nc2nc3ccccc3nc21	n
O=C(NCCC1=CCCCC1)N[C@@H](Cc1ccccc1)C(=O)O	n
O=C(OCc1nnc(-c2ccccc2)o1)c1ccc(S(=O)(=O)NCc2ccco2)cc1	n
COc1ccc2cc(CCNC(=O)C3CCCC3)c(=O)[nH]c2c1	n
O=C(CSCCO)Nc1cc(C(F)(F)F)ccc1Cl	n
Cn1c(OCc2cccnc2)nc2c1c(=O)n(Cc1ccc(Br)cc1)c(=O)n2C	n
CCCCC(=O)NC(Nc1ccc(C)cn1)(C(=O)OCC)C(F)(F)F (stereo not drawn)	n
O=C(CSc1nnnn1C1CCCCC1)NCc1ccc2c(c1)OCO2	n
CN(C)C(=O)CCc1nc(-c2ccc(C(C)(C)C)cc2)no1	82
Cc1[nH]c2ccc(-c3nnc(SCC(=O)c4ccccc4F)o3)cc2c1C	n
CCOC(=O)N1CCN(C(=O)C(c2ccccc2)c2ccccc2)CC1	n
COc1ccccc1CNC(=O)C(C)NS(=O)(=O)c1ccc(C)cc1 (stereo not drawn)	n
CCOc1ccc2nc(NCCNC(=O)C3CC3)c(C)cc2c1	n
COc1ccc(-c2nc(CS(=O)CC(=O)NCc3ccco3)c(C)o2)cc1 (stereo not drawn)	n
COc1ccc(C(=O)c2ccccc2)c(O)c1	n
O=C(Nc1ccc2c(c1)OCO2)C1CCCCN1S(=O)(=O)c1ccc(F)cc1 (stereo not drawn)	n
SMILES	RORa inhibitor
COc1ccccc1-c1cc(C(F)(F)F)nc(S(=O)(=O)CCCC(=O)NC(C)C)n1	57
COc1ccc(-c2nnc(SCC(=O)NC(C)C)n2CC2CCCO2)cc1OC (stereo not drawn)	n
CCOC(=O)CS(=O)(=O)c1nc(-c2ccccc2)cc(C(F)(F)F)n1	60.2
CC(C)[C@H](NC(=O)[C@@H]1CSCN1C(=O)OC(C)(C)C)C(=O)NCC1CCC(C(=O)O)CC1 (stereo partly drawn)	n
Cc1c(C(=O)Nc2ccccc2)sc2nc(-c3ccccc3)cn12	n
COc1cc(C(=S)N2CCCCC2)ccc1OCC(=O)N1CCCC1	n
CC1(C)CC(=O)c2cc(OCC(=O)NCCN3CCCc4ccccc43)ccc2O1	n
O=C(Nc1ncnc2c1ncn2C1OC(COC(=O)c2ccccc2)C(F)C1O)c1ccccc1 (stereo not drawn)	n
O=C(O)c1ccccc1C(=O)Nc1ccccn1	n
COC(=O)c1cc2ccsc2n1CC(=O)Nc1cc(Cl)ccc1OC	n
CC1CCN(C(=O)CSc2ccc3nnc(-c4ccccc4)n3n2)CC1	n
COc1ccc(C(=O)Nn2c(SCC(=O)NCC3CCCO3)nc3ccccc3c2=O)cc1 (stereo not drawn)	67
Cc1ccc(CNC(=O)C2CNc3cc(C)ccc3O2)cc1 (stereo not drawn)	n
Cc1ccc(NC(=O)c2ocnc2C)cc1Cl	n
Cn1c(COc2ccccc2)nnc1SCC(=O)NCc1ccccc1	n
COc1ccc(OC)c(NC(=O)CSc2nnnn2-c2ccc3c(c2)OCO3)c1	79.9
Cc1ccc(-c2nsc3c(N4CCC(C(N)=O)CC4)ncnc23)cc1	56.7
O=C(NCCCn1ccnc1)c1csc2ccccc12	n
O=c1ccc2cc3c([nH]c4ccc(Br)cc43)oc-2c1O	n
C/C(N)=C(/C#N)C(=O)COC(=O)c1cc(C)n(-c2ccc(F)cc2)c1C	n
CC(=O)N1CCN(c2ccc(Nc3nc(C)nc4c3oc3ccccc34)cc2)CC1	n
Cc1nnc2sc(-c3cc4ccccc4o3)nn12	n
Cc1cccc2cc(COC(=O)C(C)C)c(=O)[nH]c12	n
O=C(Nc1ccc(-c2nc3ccccc3o2)cc1)c1ccc2c(c1)OCO2	n
CC12CN3CC(C)(CN(C1)C3c1ccc(Br)cc1)C2 (stereo not drawn)	n
SMILES	RORa inhibitor
Cn1nnnc1Sc1nc(-c2cccnc2)nc2ccccc12	n
CC(C)Oc1ccc(C2c3c(oc4ccccc4c3=O)C(=O)N2CCCN2CCOCC2)cc1 (stereo not drawn)	n
Cc1cc(C(=O)Nc2ccccn2)no1	n
O=C(Nc1ccc(N2CCOCC2)c(Cl)c1)c1ccc(Br)o1	n
COc1ccccc1NC(=O)COc1ccc(/C=N/n2cnnc2)cc1OC	n
Cc1ccc(-c2nnc(Nc3ccccc3)o2)cc1	61
Cc1ccc(-n2ncc3c2ncn2c(C)nnc32)cc1C	n
CCC(NC(=O)Nc1nnc(C(F)(F)F)s1)(C(F)(F)F)C(F)(F)F	94
N#C/C(C(=O)c1ccccc1)=C1/SC=C(N)N1c1ccccc1	n
O=P(O)(CCc1ccccn1)CN1CCCCC1	n
COC(=O)c1cc(Br)c(=O)n(-c2ccc(OC)cc2)c1	n
CCOC(=O)N1CCC(N2Cc3cccc(C(=O)N4CC(C)CC(C)C4)c3C2=O)CC1 (stereo not drawn)	n
CSC1=NC(NCCCO)c2c(sc3c2CC(C)(C)OC3)N1 (stereo not drawn)	n
Cc1cc(C)n2nc(SCC(=O)c3cc(C)n(-c4cc(C)on4)c3C)nc2n1	55
CCn1c(SCC(=O)c2c(N)n(C)c(=O)n(C)c2=O)nc2sc(C)c(C)c2c1=O	n
CC(=O)Nc1nc2ccc(-c3nc4ccccc4o3)cc2s1	n
Cc1cccc(NC(=O)c2cc3ccccc3c(=O)o2)n1	n
CCOC(=O)C1=C(C)N(c2ccccc2)C(=O)C1CC(=O)O (stereo not drawn)	n
COc1ccc(NC(=O)Nc2cccc(OC)c2)cc1	n
Cc1noc(C(=O)Nc2ccc3c(c2)OCO3)c1Cl	n
Cc1ccc(-c2ccc(/C=N/c3ncn[nH]3)o2)cc1Cl	n
COc1ccc(C(=O)NC(=O)Nc2cc(C)ccn2)cc1	70
Cc1c(C(=O)O)[nH]c2c1C(=O)CC(c1ccc(Cl)cc1)C2 (stereo not drawn)	n
COc1cccc(-c2nnc3n2N=C(C(C)(C)C)CS3)c1	62
Cc1ccc(-c2cc3c(nn2)-c2ccccc2C3=O)cc1	83
SMILES	RORa inhibitor
CCCCC(=O)Nc1ccc(C(=O)N2CCCC(C(=O)OCC)C2)cc1 (stereo not drawn)	n
CCOC(=O)Cn1nnnc1CN(Cc1ccccc1)Cc1cc2cc(CC)ccc2[nH]c1=O	n
O=C(NCc1ccncc1)c1cccc(F)c1	n
Cc1cccc(NC(=O)Nc2ccc(C#N)cc2)n1	60.1
O=c1c2[nH]c3ccccc3c2ncn1C1CCCCC1	n
COc1cc(OC)cc(-c2cc3nc(C)c(CCC(=O)O)c(C)n3n2)c1	77
CCc1ccc(NC2=NC(C(=O)NC3CCCCC3)CC(=O)N2)cc1 (stereo not drawn)	n
CCCCC(=O)N(c1ccc(C)c(C)c1)C1C=CS(=O)(=O)C1 (stereo not drawn)	n

From PubChem
